Laboratory results reported in paper PMC9366314 (Acta Pharmaceutica Sinica. B, 2022).

Legend:
[1] = Pharmacokinetic studies in ICR mice; format: in vivo; conditions: male, mouse, plasma
How it was run: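 Male ICR mice received test compound at 5 mg/kg iv or 15 mg/kg po. Samples were centrifuged at 6800×g, 2–8 °C for 6 min, stored at −80 °C and quantified by LC–MS/MS.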

MP41 cells [2] = assay: Cell cycle analysis by flow cytometry, MP41; format: cell-based; conditions: 48 h
How it was run: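 MP41 cells were seeded at 3 × 10^5 cells/well, left overnight, then exposed to test compound for 48 h. Cells were washed and fixed in 70% ethanol at 4 °C for 12 h. Staining with RNase (100 μg/mL) and PI (50 μg/mL) ran at 37 °C for 0.5 h. Phase distribution was read by flow cytometry. Data are mean ± SEM, n = 3.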

92.1 cells [3] = assay: Cell cycle analysis by flow cytometry, 92.1; format: cell-based
MP41 cells [4] = assay: Clonogenic; format: cell-based; conditions: 1 and 3 μmol/L; 9 days
How it was run: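 MP41 cells were seeded at 4000 cells/well and left overnight. They were exposed to test compound for 9 days, with medium and compound renewed every three days. Colonies were fixed in 4% paraformaldehyde for 15 min, stained with crystal violet for 0.5 h and counted with a colony counter. Data are mean ± SEM, n = 3.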

[5] = test system: cleaved caspase-7, Bcl-2, and Mcl-1; assay: Western blot of apoptosis related proteins in UM cells; format: cell-based
How it was run: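 Cells or xenograft tumour tissue were lysed in RIPA buffer with protease and phosphatase inhibitors. Lysates were cleared at 15,000 rpm, 4 °C for 15 min, and protein was quantified by BCA. Proteins were separated on 8%–12% SDS-PAGE, transferred to PVDF and blocked with 5% BSA. After primary and secondary antibodies, bands were detected by enhanced chemiluminescence.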

MP41 cells [6] = assay: Rescue assay, siRNA GNA11 knockdown in MP41 cells; format: cell-based; conditions: 72 h
How it was run: (§1)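 Cells were transfected with siRNA against GNA11 (MP41) or GNAQ (92.1), or with a matching control siRNA. After 48 h, cells were reseeded at 3000 cells/well and cultured 18–24 h. They were then exposed to test compound for 72 h. CCK-8 was added for 2–4 h and absorbance read at 450 nm. Data are mean ± SEM, n = 3.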

CHO-M1 cells = assay: Cytotoxicity on CHO-M1 cells; format: cell-based; conditions: CCK-8
MP41 cells [7] = assay: Transwell migration assay, MP41; format: cell-based; conditions: 3, 10, and 20 μmol/L; 48 h
How it was run: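 MP41 cells were seeded at 1 × 10^4 cells/well in Transwell upper chambers, with RPMI-1640 plus 20% FBS in the lower chamber, and left overnight. Test compound was added for 48 h. Cells left in the upper chamber were removed, and cells on the lower side were stained with crystal violet for 0.5 h and counted by microscope at ×40.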

92.1 cells [8] = assay: Rescue assay, siRNA GNAQ knockdown in 92.1 cells; format: cell-based; conditions: 10 and 20 μmol/L; 72 h
How it was run: as §1

[9] = Human liver microsome stability assay; format: in vitro ADME; conditions: liver microsomes, pH 7.4
How it was run: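 Test compound (1 μmol/L) was preincubated for 5 min at 37 °C with human liver microsomes (0.5 mg/mL) in 100 mmol/L potassium phosphate, pH 7.4, with 5 mmol/L MgCl2. Reactions were started with 1 mmol/L NADPH. Aliquots were quenched with acetonitrile containing internal standard at 0, 5, 15, 30 and 45 min, centrifuged and analysed by LC–MS/MS for half-life and intrinsic clearance.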

Gαq/11 [10] = molecular target: Gαq/11 (Homo sapiens, UniProt P50148); assay: Agonist; format: cell-based; conditions: HEK293-AT1R cells; different concentrations
Chain of Gαq/11 (Homo sapiens, UniProt P50148) (P50148 whole entry): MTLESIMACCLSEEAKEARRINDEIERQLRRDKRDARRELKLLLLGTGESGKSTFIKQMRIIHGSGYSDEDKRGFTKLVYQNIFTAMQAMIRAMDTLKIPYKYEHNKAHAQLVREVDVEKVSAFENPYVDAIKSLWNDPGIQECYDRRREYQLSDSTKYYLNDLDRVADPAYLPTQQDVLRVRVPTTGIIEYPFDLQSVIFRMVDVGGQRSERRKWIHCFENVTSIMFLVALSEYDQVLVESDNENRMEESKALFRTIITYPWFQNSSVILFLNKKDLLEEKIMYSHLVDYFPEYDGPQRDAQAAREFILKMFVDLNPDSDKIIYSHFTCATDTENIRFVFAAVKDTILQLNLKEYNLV
Chain of Gαq/11 (Homo sapiens, UniProt P50148) (P62873 2-340 partner limits assumed): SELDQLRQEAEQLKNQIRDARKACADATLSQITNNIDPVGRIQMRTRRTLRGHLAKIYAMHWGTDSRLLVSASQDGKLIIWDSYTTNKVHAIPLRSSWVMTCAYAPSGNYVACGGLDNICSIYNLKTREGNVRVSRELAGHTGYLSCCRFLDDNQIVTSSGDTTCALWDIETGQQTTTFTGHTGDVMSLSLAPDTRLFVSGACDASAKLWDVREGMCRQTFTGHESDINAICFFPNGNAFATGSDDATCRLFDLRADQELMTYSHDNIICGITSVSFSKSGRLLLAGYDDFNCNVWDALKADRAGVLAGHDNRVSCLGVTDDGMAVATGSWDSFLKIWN
Chain of Gαq/11 (Homo sapiens, UniProt P50148) (P59768 2-68 partner limits assumed): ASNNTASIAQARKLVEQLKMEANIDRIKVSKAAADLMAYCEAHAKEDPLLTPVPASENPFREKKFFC
How it was run: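 HEK293 cells transiently co-transfected with AT1R, Gαq-RLuc8, unlabeled Gβ1 and Gγ2-Venus, replated 24 h after transfection and cultured overnight. Cells were pretreated 1 h with test compound at several concentrations, then AngII was added, followed by coelenterazine as luciferase substrate. BRET between Gα and Gβγ was read on a plate reader. Runs were in triplicate, mean ± SEM (n = 3).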

phosphorylated YAP = assay: Western blot of phosphorylated YAP in MP41 xenograft tumor tissues; format: in vivo, mice; conditions: testing dose
How it was run: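 Nude BALB/c nu/nu mice (18–22 g, 6–8 weeks) bearing MP41 xenografts were randomised (n = 6/group) and dosed ip daily for 21 days (5, 15 or 30 mg/kg/day arms). Tumours were taken on Day 22 and lysed in RIPA with phosphatase and protease inhibitors. Lysates were spun at 15,000 rpm, 4 °C for 15 min, protein quantified by BCA, run on 8–12% SDS-PAGE, transferred to PVDF, blocked in 5% BSA and detected by ECL.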

92.1 cells [11] = assay: Apoptosis assay by flow cytometry, 92.1; format: cell-based
[12] = test system: 92.1 cells (GNAQ Q209L mutation); assay: Cell proliferation inhibition assay; format: cell-based; conditions: 72 h, read-out: Antiproliferation (IC50, μmol/L) 92.1
How it was run: (§2)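 Uveal melanoma cells were grown in RPMI-1640 with 10% FBS at 37 °C, 5% CO2. They were resuspended at 3 × 10^3 cells/mL, seeded and left overnight. Cells were exposed to a concentration series of test compound for 72 h. CCK-8 was added for 2–4 h and absorbance read at 450 nm. IC50 values were fitted from the curves and reported as mean ± SEM, n = 3.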

92.1 cells [13] = assay: Transwell migration assay, 92.1; format: cell-based; conditions: 3, 10, and 20 μmol/L; 48 h
Gαq/11 [14] = assay: IP1 accumulation assay; format: cell-based; conditions: CHO-M1 cells, mean ± SEM (n = 3)
[15] = test system: MP41 cells (GNA11 Q209L mutation); assay: Cell proliferation inhibition assay; format: cell-based; conditions: MP41, 72 h, read-out: Antiproliferation (IC50, μmol/L) MP41
How it was run: as §2

## CN1CCC[C@H]1CN1CCn2cc(-c3ccccc3)nc2[C@@H]1CC1CCCCC1 [GQ262]
[1]; iv, 5 mg/kg
  AUC: 1620 ± 70 ng·h/mL
  Cmax: 2470 ± 192 ng/mL
  MRT: 1.1 ± 0.1 h
  Tmax: 0.08 h
  Vd: 3.9 ± 0.4 L/kg
  clearance: 50.2 ± 2.1 mL/min/kg
  half-life: 1.8 ± 0.2 h
[1]; po, 15 mg/kg
  AUC: 2900 ± 358 ng·h/mL
  Cmax: 1040 ± 267 ng/mL
  MRT: 3.1 ± 0.7 h
  Tmax: 0.5 ± 0.4 h
  bioavailability: 59.5%
  half-life: 2.4 ± 0.7 h
MP41 cells [2]; 3 μmol/L
  Cellular proportion in G0/G1 phase: 78.0%
MP41 cells [2]; 10 μmol/L
  Cellular proportion in G0/G1 phase: 79.4%
92.1 cells [3]; 10 μmol/L
  Cellular proportion in G0/G1 phase: 77.1%
92.1 cells [3]; 20 μmol/L
  Cellular proportion in G0/G1 phase: 83.5%
MP41 cells [4]
  Colony formation of MP41 cells: obviously blocked the colony formation
[5]
  Bcl-2 and Mcl-1 levels: down-regulation
  Cleaved caspase-7 level: up-regulation
MP41 cells [6]; 5 and 10 μmol/L
  Antiproliferative activity on MP41 (si#control): remarkable antiproliferative activity
MP41 cells [6]; GNA11 knockdown
  Antiproliferative activity on MP41 (si#GNA11): could not inhibit MP41 cell proliferation
CHO-M1 cells; 2 h, 10 and 20 μmol/L
  Cell viability of CHO-M1 cells, 2 h: did not impact the cell viability
CHO-M1 cells; 24 h, up to 20 μmol/L
  Cell viability of CHO-M1 cells, 24 h: did not impact the cell viability
MP41 cells [7]
  MP41 cell migration: remarkably and dose-dependently inhibited
92.1 cells [8]
  Antiproliferative activity on GNAQ knockdown 92.1 cells: no inhibitory effect on proliferation
[9]
  CLint scaled at 1 μmol/L: 30.2 mL/min/kg
  half-life at 1 μmol/L: 0.958 h
Gαq/11 [10]
  Effect on AngII-induced BRET signals: dose-dependently inhibitory efficacy on BRET signals
Phosphorylated YAP
  Phosphorylated YAP expression in tumor tissues: increased the accumulation of phosphorylated YAP
92.1 cells [11]; 10 μmol/L
  Apoptotic rate: 9.34%
92.1 cells [11]; 20 μmol/L
  Apoptotic rate: 17.5%
[12]
  IC50: 10.4 ± 0.1 µmol/L
92.1 cells [13]
  92.1 cell migration: remarkably and dose-dependently inhibited
Gαq/11 [14]
  IP1 inhibition at 10 μmol/L: 57.2 ± 1.9%
[15]
  IC50: 5.1 ± 0.6 µmol/L
